Measurements pooled from the literature.
Compare with care: the assays were run in different laboratories.

Compound | test system | setting | measurement | result
CCc1nc2c(C)cc(N3CCN(CC(=O)N4CC(O)C4)CC3)cn2c1N(C)c1nc(-c2ccc(F)cc2)c(C#N)s1 | human, plasma | oral, 150 mg, fed, healthy volunteers | AUC(0-inf) | 6400 ng·h/mL
O=C(O)C1CCN(c2ncc(-c3ccc4c(c3)OCCCO4)s2)CC1 | male Swiss mouse, brain | oral, 30 mg/kg, single dose | tissue/plasma ratio | 0.028
Fc1ccc(COC2CCN(Cc3ccc4[nH]cnc4c3)CC2)cc1F | mouse, brain | intraperitoneal, 5 mg/kg | unbound tissue/plasma ratio | 3.7
CC(C)(O)c1ccccc1-c1ccc2[nH]c(/C=C/c3ccc(C(F)(F)F)cc3)nc2c1 | male human, plasma | oral, 2 mg, single dose, fasted | AUC(0-t) | 94.7 ng·h/mL
CN(C(=O)n1cnc(-c2ccc[n+]([O-])c2)c1)C1CCCCC1 | male cynomolgus monkey, plasma | oral, 0.1 mg/kg | Tmax | 1 h
CCN(CC)C(=O)[C@@]1(c2ccccc2)C[C@H]1CN | male cynomolgus monkey, plasma | oral, 30 mg/kg | Tmax | 4 h
Cn1cc(-c2ccc(S(=O)(=O)[C@@H]3C[C@@H](C(=O)NC4(C#N)CC4)N(C(=O)C4(C(F)(F)F)CC4)C3)c(C(F)(F)F)c2)cn1 | human, plasma | oral, 600 mg, single dose, fasted, healthy volunteers | AUC(0-inf) | 28700 ng·h/mL
CC(C)(C)c1ccc(O)c(CN(Cc2cc(C(C)(C)C)ccc2O)C2CCC(NC(N)=O)CC2)c1 (stereo not drawn) | male C57BL/6 mouse, brain | intraperitoneal, 10 mg/kg, single dose | tissue/plasma ratio | 0.79
Cn1c(=O)oc2ccc(-c3ccc(C[C@@H](C#N)NC(=O)[C@@H]4CNCCCO4)cc3)cc21 | male human, plasma | oral, 50 mg, single dose, healthy volunteers | AUC | 17.6 µM·h
COc1ccc([C@@H]2CN(C(=O)[C@@H](O)CO)C[C@@]2(C)[C@@H](C)O)cc1OC1CN(c2ccc(C)cn2)C1 | human, plasma | oral, 30 mg, single dose, healthy volunteers | AUC(0-inf) | 6330 ng·h/mL
CC(C)n1cc(C#N)c2cc(-n3cc(C(=O)O)cn3)ccc21 | male human, plasma | oral, 600 mg, single dose, fasted, healthy volunteers | AUC(0-inf) | 99800 ng·h/mL
COc1cc(C(=O)NC2CCN(C)CC2)c(F)cc1Nc1ncc(C(F)(F)F)c(Oc2cccc3c2C(=O)N(C)C3)n1 | human, plasma | oral, 10 mg, multiple doses, once daily, steady state, patients | AUC | 0.816 µM·h
